# Assay outcomes as filed in PubChem.
# Compounds with a hit are over-represented: about 3.9% of the library has one in this group of screens.
# TAAR1 ag: human TAAR1 agonism | Q96RJ0 | CHO RD-HGA16 TAAR1, Fluo-8 calcium fluorescence; vehicle wells 0%, saturating PEA agonist 100% | activation, % at 3 µM | 360,000 tested, 0.99% active | AID 624467;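 active = activation above the mean activation of all test compounds in the run plus 3 SD, cut at about 38% in these data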
#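 test system = CHO RD-HGA16 cells carrying human TAAR1 plus Gα16 | schedule = 17-24 h seeding, 75 min 37 °C dye, 30 min RT | compound dosing = 3 µM single concentration | control set = DMSO and PEA EC100 | replicates = n 1 | signal = Fluo-8 fluorescence, 5 s baseline then 140 s kinetic read | measure = percent activation vs PEA EC100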
# M1 PAM: human CHRM1 positive allosteric modulation; P11229; activation, % at 3 µM; CHO-K1 hM1, Fluo-8 calcium fluorescence, ACh EC20; 0% = ACh EC20, 100% = maximal ACh; 360,000 tested, 0.088% active; AID 588819; in the data active = activation above about 19%, passing the limit was not always enough
# TAAR1 antagonist: antagonists of human TAAR1; Q96RJ0; CHO RD-HGA16 TAAR1, Fluo-8 calcium fluorescence, antagonist; inhibition, % at 3 µM; 360,000 tested, 1.5% active; AID 624466;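 active = inhibition above a per-plate cutoff, the mean inhibition of test compounds on that plate plus 3 SD, cut at about 49% in these data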;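 note: 0% = DMSO plus EC80 beta-PEA response and 100% = DMSO alone without agonist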
#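 Test system: CHO RD-HGA16 cells bearing hTAAR1 | Reagent: β-PEA, EC80 | Compound dosing: 3 µM, single point | Schedule: Dye loading 75 min at 37 °C, then 30 min room temperature | Signal: Calcium fluorescence with Fluo-8 | Evaluation: Percent inhibition of PEA-evoked calcium signal, max/basal emission ratio | Control set: DMSO-only wells and EC80 β-PEA-stimulated wells | Repeats: Singlicate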
# HTR2A ag: agonists of mouse serotonin 5-HT2A receptor (HTR2A) | P35363 | CHO-K1 mHTR2A beta-arrestin complementation, luminescence; percent of 30 µM serotonin response | activation, % at 7.6 µM | 360,000 tested, 0.66% active | AID 624169;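 active = activation above a run cutoff, the mean activation of all tested compounds plus 3 SD, cut at about 14% in these data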;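 note: 0% = plate median of compound wells and 100% = 30 µM serotonin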
# Target sequence (P35363 whole entry, looked up): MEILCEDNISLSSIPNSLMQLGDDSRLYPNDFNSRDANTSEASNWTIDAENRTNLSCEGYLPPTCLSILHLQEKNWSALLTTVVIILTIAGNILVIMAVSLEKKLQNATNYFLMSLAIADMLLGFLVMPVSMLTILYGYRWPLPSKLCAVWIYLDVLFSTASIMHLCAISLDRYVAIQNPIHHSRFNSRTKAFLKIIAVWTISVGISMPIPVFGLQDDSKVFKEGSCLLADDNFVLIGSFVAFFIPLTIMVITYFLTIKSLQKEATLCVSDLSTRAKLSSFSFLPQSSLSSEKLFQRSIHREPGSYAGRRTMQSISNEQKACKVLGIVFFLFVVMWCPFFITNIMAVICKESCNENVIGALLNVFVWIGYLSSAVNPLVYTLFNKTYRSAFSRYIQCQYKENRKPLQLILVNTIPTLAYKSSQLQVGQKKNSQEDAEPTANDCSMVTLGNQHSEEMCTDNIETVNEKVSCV
# M1 ag: activates human CHRM1 receptor; P11229; CHO-K1 hM1, Fluo-8 calcium fluorescence, agonist mode; 0% DMSO, 100% acetylcholine EC100; activation, % at 3 µM; 360,000 tested, 0.33% active; AID 588814;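 active = activation above the run's mean compound activation plus 3 SD, cut at about 16% in these data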;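 note: peak over basal fluorescence ratio within a 140 s kinetic read after compound addition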
# CHRM1 antagonist: antagonists of human M1 muscarinic receptor. P11229. CHO-K1 hM1, Fluo-8 calcium fluorescence, ACh EC80 antagonist. inhibition, % at 3 µM. 360,000 tested, 1.3% active;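 active = percent inhibition above its own plate's cutoff, namely the mean of that plate's compound wells plus 3 SD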;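 note: peak over basal fluorescence ratio during 140 s after agonist addition; 0% = ACh EC80 plus DMSO and 100% = DMSO alone without agonist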
# MOR ag counter: activates human mu opioid receptor in HTR2A counterscreen; shares compounds with HTR2A ag; U2OS OPRM1 beta-arrestin PathHunter, luminescence; DMSO 0%, DAMGO 9.3 µM 100%; activation, % at 9.3 µM; 2,300 tested, 5.3% active; AID 624380;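 active = mean activation above the mean of DMSO-only wells plus 3 SD, cut at about 0.5% in these data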
# HTR2A ag conf: mouse HTR2A agonism confirmed | CHO-K1 PathHunter beta-arrestin recruitment, luminescence; DMSO 0%, 30 µM serotonin 100% | AID 624381 | activation, % at 7.6 µM | 2,300 tested, 19% active | shares compounds with HTR2A ag;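 active = mean activation across triplicates above the hit threshold derived in the original primary screen, cut at about 15% in these data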
# * marks the source's active call; other numbers are inactive results; . = not tested or not shown.
SMILES,TAAR1 ag,M1 PAM,TAAR1 antagonist,HTR2A ag,M1 ag,CHRM1 antagonist,MOR ag counter,HTR2A ag conf
CC1C/C(=C/c2ccncc2)C(=O)/C(=C/c2ccncc2)C1 (stereo unspecified),-0.3,-2.9,-5.5,6.1,2.1,0.9,.,.
O=C(NNC(=O)c1sccc1-n1cccc1)Nc1ccc(F)cc1,5.2,3.6,9.0,1.0,-2.8,-2.8,.,.
CCCCNC(=O)C(=O)Nc1cc2c3c(c1)CCC(=O)N3CCC2,2.3,12.1,-5.7,14.7*,-1.3,-14.6,-0.5,-3.8
CC12CCC(C(=O)N(CCCCN3CCN(c4ccccn4)CC3)C1=O)C2(C)C (stereo unspecified),2.9,3.5,-12.5,28.0*,-8.1,-8.7,-0.5,90.2*
Nc1ccc(C(=O)OC2CCOC2=O)cc1[N+](=O)[O-] (stereo unspecified),-0.2,8.3,-6.0,0.0,-6.0,-3.1,.,.
O=C1CCN(Cc2ccccc2)C=C1c1ccc(Br)cc1,2.0,2.8,29.7,1.1,-1.1,-5.0,.,.
Cc1c(Cl)cccc1NC(=O)COC(=O)Cc1ccsc1,3.7,6.4,-1.7,16.3*,-2.3,-7.3,-0.3,6.9
CC(C)C[C@H]1CN=C(N(C)C)N1CCCCc1ccccc1,14.4,-11.1,-2.8,19.7*,-9.1,18.1,-0.5,-3.4
CN(C)c1ccc(N2C(=NC(=O)c3ccccc3)SC3CS(=O)(=O)CC32)cc1 (stereo unspecified),0.1,-8.1,-8.0,0.0,0.3,12.2,.,.
C#CCNC(=O)C1=C[C@H](c2csc3ccccc23)[C@@H](CCCO)[C@H](OCC)O1,4.8,-5.5,9.1,0.2,-9.1,2.3,.,.
O=c1c2cc(NC(=S)NCCN3CCCCCC3)ccc2nc2n1CCCCC2,1.4,-14.7,-13.7,2.2,-8.5,13.3,.,.
c1cnc(N2CCN(Cc3ccc4c(c3)OCO4)CC2)nc1,0.0,5.1,-18.6,41.7*,-4.5,-32.4,-0.1,169.0*
CCCC(C(=O)Nc1ccc2c(C)cc(=O)oc2c1)c1ccccc1 (stereo unspecified),1.4,2.8,-33.9,1.2,-3.4,-2.2,.,.
CC(NC(=O)COC(=O)c1cccs1)c1ccccc1 (stereo unspecified),1.8,15.5,-1.3,0.4,9.3,2.9,.,.
COC(=O)c1cccc(C(=O)N2CCCC(C(=O)c3ccccc3OC)C2)c1 (stereo unspecified),-0.5,2.8,-3.3,1.3,-2.5,-10.2,.,.
COc1ccc(NC(=O)C2CC3C=CC2C3)c([N+](=O)[O-])c1 (stereo unspecified),-1.1,14.4,-22.3,14.8*,-2.0,-18.2,-0.3,0.7
COC(=O)C1=CN(c2ccc(F)cc2)C(N)=C(C#N)C1c1cccc(F)c1 (stereo unspecified),4.6,.,-9.0,1.0,.,.,.,.
CCN(C(=O)CSc1nnc(-c2ccccc2C)n1C)c1c(N)n(Cc2ccccc2)c(=O)[nH]c1=O,1.2,2.2,-3.5,14.5*,4.3,-2.2,-0.5,-1.9
CCOc1ccc(NC(=S)NCc2ccc3c(c2)OCO3)cc1,0.5,1.4,8.4,15.2*,-0.7,12.3,-0.6,1.1
Nc1ncnc2c1ncn2[C@@H]1O[C@H](C(=O)N[C@@H](CCc2ccccc2)C(=O)N2CCN(CC(=O)N3CCCC3)CC2)[C@@H](O)[C@H]1O,1.3,.,-21.2,.,.,.,.,.
CCCCCOc1ccc(/C(C)=N/NC2=NCCN2)cc1,17.8,7.4,-10.8,-1.8,-4.1,-11.6,.,.
CC(C)N1CCCC(C)(C(=O)Nc2ccccc2)C1 (stereo unspecified),0.0,1.9,10.9,-0.7,-3.1,3.8,.,.
COc1ccc(S(=O)(=O)N2CCC3(CC2)CC(=O)c2ccccc2O3)cc1OC,0.6,7.4,-3.0,9.0,-0.3,0.4,.,.
CNC(=O)/C(C#N)=C/c1c(N2CCN(c3cccc(Cl)c3)CC2)nc2c(C)cccn2c1=O,2.5,9.9,-7.7,19.2*,-2.6,10.2,-0.6,0.4
COc1ccc(C(=O)/C=C2\Sc3ccccc3N2C)cc1,8.6,11.5,-16.3,2.0,-9.6,-7.6,.,.
SMILES,TAAR1 ag,M1 PAM,TAAR1 antagonist,HTR2A ag,M1 ag,CHRM1 antagonist,MOR ag counter,HTR2A ag conf
COCCCn1c(=O)c2sccc2n(Cc2ccc(C)cc2)c1=O,3.1,16.9,-0.7,6.3,5.2,-17.6,.,.
CN1C(=O)CC(N2CCN(c3ccc(Cl)c(Cl)c3)CC2)C1=O (stereo unspecified),2.8,7.6,-1.9,15.5*,0.7,-8.6,-0.1,4.9
CCOc1ccccc1NC(=O)Cn1nnc(C(=O)NCc2ccc3c(c2)OCO3)c1N,4.0,6.3,-13.6,-5.2,0.4,1.1,.,.
CCn1c(SCC(=O)Nc2ccc(OC)c(OC)c2)nc2c(c1=O)SCC2,-0.5,0.6,-34.4,17.2*,-1.6,-3.0,-0.7,-3.6
COc1cc(C(=O)OC(C)CN2CCCCC2)cc(OC)c1OC (stereo unspecified),0.2,10.5,-2.8,-2.8,-7.3,-6.4,.,.
CC(CCc1ccccc1)NC(=O)c1ccccc1Cl (stereo unspecified),-0.5,7.7,2.2,24.4*,-0.6,-11.0,-0.5,-4.1
CC(NC(=O)Nc1nnc(C(F)(F)F)s1)(C(F)(F)F)C(F)(F)F,8.3,-6.2,1.9,16.1*,6.9,27.7,0.1,14.2
COc1ccc(NC(=O)CSc2nc3ccccc3c(=O)n2CCCN2CCOCC2)c(OC)c1,0.2,12.4,-1.0,38.9*,-9.0,-10.5,-0.6,12.5
CCCOc1ccc(-c2c(C(=O)N/N=C/c3ccsc3)nnn2-c2nonc2N)cc1,28.8,9.1,-18.6,-3.9,7.5,-4.3,.,.
Cc1nc2sc(C(c3ccccc3)N3CCN(CCO)CC3)c(O)n2n1 (stereo unspecified),2.9,-8.2,-10.3,31.8*,-3.9,15.6,-0.6,-3.4
Cc1ccc(NC(=O)CSc2nnc(-c3cccnc3)s2)cc1,1.6,5.8,16.3,0.5,-6.5,-5.4,.,.
O=C(c1ccco1)N1CCN(C(=O)c2ccc(Br)o2)CC1,0.7,6.5,-9.9,0.6,-4.0,-11.6,.,.
O=C(NCC(c1ccco1)N1CCN(c2ccccc2F)CC1)C1CCCCC1 (stereo unspecified),-1.2,3.4,-24.8,16.9*,-2.3,0.7,-0.3,48.3*
Cn1nnnc1SCC(=O)N1c2ccccc2Sc2ccccc21,4.2,-9.9,-16.9,38.5*,-2.7,20.4,-0.5,-0.6
